According to ChEMBL document CHEMBL1142153, “Pharmacokinetics and disposition of CS-023 (RO4908463), a novel parenteral carbapenem, in animals” (Antimicrob Agents Chemother, 2007):

Legend:
Rattus norvegicus [1] = experiment: AUC (0-inf) in rat assessed as radioactivity at 10 mg/kg, iv; assay type: ADME, organism-based, Plasma; parameters: time infinity, dose 10 mg/kg, route intravenous; conditions: in vivo
How it was run: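 [14C]CS-023 with unlabeled drug in saline, 10 mg/kg single i.v. bolus (rats via tail vein, 4.58 MBq/kg; monkeys via cephalic vein, 3 MBq/kg). Blood drawn with heparin (rat jugular, monkey femoral vein) at set times. Plasma centrifuged at 4°C, and total radioactivity counted by liquid scintillation with tissue solubilizer. Quantitation limit was twice background.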

Rattus norvegicus [2] = experiment: Urinary excretion ratio in rat assessed as radioactivity at 10 mg/kg, iv after 7 days; assay type: ADME, organism-based, Urine; parameters: dose 10 mg/kg, route intravenous; conditions: in vivo, 168 h
How it was run: (§1)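 Rats were dosed i.v. via the tail vein with [14C]CS-023 at 10 mg/kg (4.58 MBq/kg) in saline, then kept in individual metabolic cages for separate urine and feces collection over 7 days. Samples up to 24 h were collected at around 4°C into 0.5 M MOPS pH 6.0, and feces were homogenized. Radioactivity was measured by liquid scintillation counting. Parent drug and metabolite were apportioned by silica TLC (3% NaCl:acetonitrile 2:1) with imaging-plate analysis. n=4.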

Rattus norvegicus [3] = experiment: Fecal excretion ratio in rat assessed as radioactivity at 10 mg/kg, iv after 7 days; assay type: ADME, organism-based; parameters: dose 10 mg/kg, route intravenous; conditions: in vivo, 168 h; how it was run: as §1
Rattus norvegicus [4] = experiment: Biliary excretion in bile duct cannulated rat assessed as radioactivity at 10 mg/kg, iv after 48 h; assay type: ADME, organism-based; parameters: dose 10 mg/kg, route intravenous; conditions: in vivo
How it was run: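 Rats had bile-duct cannulation by laparotomy under diethyl ether and were housed in Bollman cages. They were then dosed i.v. with [14C]CS-023 at 10 mg/kg in saline. Bile was collected on ice over set intervals, and radioactivity was measured by liquid scintillation counting.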

Macaca fascicularis [5] = experiment: AUC (0-inf) in monkey assessed as radioactivity at 10 mg/kg, iv; conditions: cynomolgus monkey, in vivo
Macaca fascicularis [6] = experiment: Fecal excretion ratio in monkey assessed as radioactivity at 10 mg/kg, iv after 7 days; conditions: cynomolgus monkey, in vivo, 168 h
Macaca fascicularis [7] = experiment: Urinary excretion ratio in monkey assessed as radioactivity at 10 mg/kg, iv after 7 days; conditions: cynomolgus monkey, in vivo, 168 h

AUC (Rattus norvegicus [1]): 26800 ng·h/mL
Activity (Rattus norvegicus [2]): 87.1%
Activity (Rattus norvegicus [3]): 12.5%
Activity (Rattus norvegicus [4]): 0.54%
AUC (Macaca fascicularis [5]): 87400 ng·h/mL
Activity (Macaca fascicularis [6]): 7.5%
Activity (Macaca fascicularis [7]): 88%
Structure (SMILES): C[C@@H](O)[C@H]1C(=O)N2[C@@H]1[C@@H](C)C(S[C@H]1C[C@@H](C(=O)N3CC[C@H](NC(=O)CNC(=N)N)C3)N(C)C1)=[14C]2C(=O)O
